Measurements as given in ChEMBL document CHEMBL1142652, “5-(2-aminoethyl)dibenzo[c,h][1,6]naphthyridin-6-ones: variation of n-alkyl substituents modulates sensitivity to efflux transporters associated with multidrug resistance” (J Med Chem, 2005).
pIC50: −log10 of the molar value.

Key:
[1] = test system: P388; experiment: Inhibitory concentration against P388 cell line in mouse leukemia was determine; type: functional, cell-based
Summary of the method: (§1)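 MTT microtiter tetrazolium assay. Cells exposed continuously for 4 days to varying drug concentrations, MTT read at the end of day 4. An untreated control ran in each assay. IC50 taken; each assay done at least twice in six replicate wells. Sources: RPMI 8402 human lymphoblasts and CPT-resistant CPT-K5; P388 mouse leukemia and CPT-resistant TOP1-deficient P388/CPT45; KB3-1 with KBV-1 (MDR1) and KBH5.0 (BCRP, selected stepwise against Hoechst 33342).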

[2] = test system: RPMI 8402; experiment: Inhibitory concentration against lymphoblast RPMI 8402 cell line was determined; type: functional, cell-based; conditions: Homo sapiens; summary of the method: as §1
[3] = test system: RPMI 8402; experiment: Cytotoxicity against camptothecin-resistant RPMI 8402; type: functional, cell-based; conditions: Homo sapiens; summary of the method: as §1
[4] = Inhibitory concentration against KB/V-1 cells overexpress MDR1; type: functional, cell-based; conditions: Homo sapiens; summary of the method: as §1
[5] = Inhibitory concentration against camptothecin-resistant variant of P388 cell line was determined; type: functional, cell-based, Mus musculus; summary of the method: as §1
[6] = test system: KB 3-1; experiment: Inhibitory concentration against KB3-1 cell line was determined; type: functional, cell-based; conditions: Homo sapiens; summary of the method: as §1
[7] = test system: KB 3-1; experiment: Inhibitory concentration against KBH5.0 cells overexpress BCRP; type: functional, cell-based; conditions: Homo sapiens, KBH5.0 cell; summary of the method: as §1
[8] = molecular target: T1, DNA topoisomerase 1 (Homo sapiens) (UniProt P11387); experiment: Relative topoisomerase I-mediated plasmid DNA cleavage compared to topotecan; type: functional
T1 sequence (whole entry): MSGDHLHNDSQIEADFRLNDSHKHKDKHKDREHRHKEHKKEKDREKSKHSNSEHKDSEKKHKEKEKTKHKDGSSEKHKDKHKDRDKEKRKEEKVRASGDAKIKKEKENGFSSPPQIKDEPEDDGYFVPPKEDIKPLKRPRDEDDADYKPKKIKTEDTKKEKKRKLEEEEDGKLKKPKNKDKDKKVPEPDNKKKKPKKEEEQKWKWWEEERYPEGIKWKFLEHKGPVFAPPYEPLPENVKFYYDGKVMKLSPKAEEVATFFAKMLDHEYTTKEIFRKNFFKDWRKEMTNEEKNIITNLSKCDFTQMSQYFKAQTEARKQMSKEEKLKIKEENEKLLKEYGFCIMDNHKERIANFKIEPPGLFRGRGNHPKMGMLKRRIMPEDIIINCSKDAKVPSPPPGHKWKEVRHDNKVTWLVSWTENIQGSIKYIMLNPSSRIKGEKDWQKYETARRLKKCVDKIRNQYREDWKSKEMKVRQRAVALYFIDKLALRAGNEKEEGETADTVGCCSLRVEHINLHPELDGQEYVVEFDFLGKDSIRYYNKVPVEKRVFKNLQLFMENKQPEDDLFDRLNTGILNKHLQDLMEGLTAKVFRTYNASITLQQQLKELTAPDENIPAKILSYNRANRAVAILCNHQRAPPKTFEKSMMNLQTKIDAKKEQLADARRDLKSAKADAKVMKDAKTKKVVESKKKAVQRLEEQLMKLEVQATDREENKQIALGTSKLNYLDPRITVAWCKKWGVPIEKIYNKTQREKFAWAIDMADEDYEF
Summary of the method: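 Recombinant human topoisomerase I (T7-expressed in E. coli as a fusion protein). End-labeled plasmid YepG, CsCl-purified, incubated with drug and enzyme 30 min at 37 °C. Gel autoradiograms, typically 24 h exposure. Value is REC: concentration relative to topotecan (set at 1.0) that gives the same cleavage.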

| Compound | pIC50 [1] | pIC50 [2] | pIC50 [3] | pIC50 [4] | pIC50 [5] | pIC50 [6] | pIC50 [7] | Activity [8] |
| --- | --- | --- | --- | --- | --- | --- | --- | --- |
| CCN(CC)CCn1c(=O)c2cc(OC)c(OC)cc2c2cnc3cc4c(cc3c21)OCO4 | 8.40 | 8.22 | 6.07 | 7.82 | 6.82 | 8.40 | 8.30 | 1.4 |
| COc1cc2c(=O)n(CCN(Cc3ccccc3)C(C)C)c3c4cc5c(cc4ncc3c2cc1OC)OCO5 | 6.64 | 6.52 | 5.23 | 5.40 | 6.19 | 6.10 | 6.30 | 7.4 |
| CCN(CCn1c(=O)c2cc(OC)c(OC)cc2c2cnc3cc4c(cc3c21)OCO4)Cc1ccccc1 | 7.30 | 7.11 | 5.12 | 6.40 | 6.44 | 6.74 | 6.48 | 12.3 |
| COc1cc2c(=O)n(CCN(C)C(C)C)c3c4cc5c(cc4ncc3c2cc1OC)OCO5 | 8.22 | 8.10 | 6.20 | 8.52 | 7.15 | 8.52 | 8.40 | 0.03 |
| COc1cc2c(=O)n(CCN3CCN(C)CC3)c3c4cc5c(cc4ncc3c2cc1OC)OCO5 | 6.64 | 6.52 | 5.23 | 5.60 | 6.19 | 6.30 | 6.40 | 1000 |
| COc1cc2c(=O)n(CCN(C)Cc3ccccc3)c3c4cc5c(cc4ncc3c2cc1OC)OCO5 | 7.42 | 7.28 | 5.70 | 6.52 | 6.35 | 7.30 | 6.82 | 15.8 |
| COc1cc2c(=O)n(CCN(Cc3ccccc3)Cc3ccccc3)c3c4cc5c(cc4ncc3c2cc1OC)OCO5 | 6.60 | 6.42 | 5.71 | 6.44 | 6.30 | 6.52 | 6.52 | 15 |
| COc1cc2c(=O)n(CCN3CCNCC3)c3c4cc5c(cc4ncc3c2cc1OC)OCO5 | 7.22 | 7.05 | 5.57 | 5.72 | 6.52 | 7.00 | 6.28 | 4.3 |
| COc1cc2c(=O)n(CCNC(C)C)c3c4cc5c(cc4ncc3c2cc1OC)OCO5 | 9.00 | 8.52 | 6.74 | 8.30 | 7.52 | 8.30 | 8.22 | 0.3 |
| COc1cc2c(=O)n(CCN(C)C)c3c4cc5c(cc4ncc3c2cc1OC)OCO5 | – | – | – | – | 6.64 | – | 8.22 | 0.3 |
| COc1cc2c(=O)n(CCN)c3c4cc5c(cc4ncc3c2cc1OC)OCO5 | 8.52 | 8.40 | 6.60 | 7.82 | 7.57 | 8.30 | 7.92 | 0.02 |
| COc1cc2c(=O)n(CCN3CCCC3)c3c4cc5c(cc4ncc3c2cc1OC)OCO5 | 8.22 | 8.52 | 6.41 | 8.10 | 7.22 | 8.52 | 8.40 | 0.3 |
| CC[C@@]1(O)C(=O)OCc2c1cc1n(c2=O)Cc2cc3c(CN(C)C)c(O)ccc3nc2-1 [TOPOTECAN] | – | 7.68 | < 5.00 | – | < 5.00 | – | 6.36 | – |
| COc1cc2c(=O)n(CCN(C(C)C)C(C)C)c3c4cc5c(cc4ncc3c2cc1OC)OCO5 | 8.22 | 8.10 | 6.22 | 7.40 | 6.70 | 8.30 | 7.40 | 4.7 |
| CCN(CCn1c(=O)c2cc(OC)c(OC)cc2c2cnc3cc4c(cc3c21)OCO4)C(C)C | 8.40 | 8.30 | 6.51 | 7.68 | 6.92 | 8.52 | 8.10 | 0.17 |
| COc1cc2c(=O)n(CCN3CCC(C)CC3)c3c4cc5c(cc4ncc3c2cc1OC)OCO5 | 7.85 | 7.52 | 6.35 | 7.30 | 6.72 | 7.52 | 7.40 | > 100 |
| COc1cc2c(=O)n(CCN3CCN(Cc4ccccc4)CC3)c3c4cc5c(cc4ncc3c2cc1OC)OCO5 | 6.60 | 6.40 | 6.15 | 6.15 | 6.70 | 6.30 | 6.12 | 1000 |
| COc1cc2c(=O)n(CCNCc3ccccc3)c3c4cc5c(cc4ncc3c2cc1OC)OCO5 | 7.80 | 7.80 | 6.55 | 7.46 | 6.74 | 8.22 | 8.00 | 0.5 |
| CCNCCn1c(=O)c2cc(OC)c(OC)cc2c2cnc3cc4c(cc3c21)OCO4 | 9.15 | 8.70 | 6.77 | 7.80 | 7.52 | 9.00 | 8.30 | 0.1 |
| CNCCn1c(=O)c2cc(OC)c(OC)cc2c2cnc3cc4c(cc3c21)OCO4 [GENZ-644282] | 9.52 | 9.52 | 6.60 | 7.66 | 7.15 | 9.40 | 9.30 | 0.1 µM |
| COc1cc2c(=O)n(CCN(Cc3ccccc3)C(C)(C)C)c3c4cc5c(cc4ncc3c2cc1OC)OCO5 | 6.70 | 6.07 | 5.24 | 5.60 | 5.73 | 6.72 | 6.30 | > 1000 |
| COc1cc2c(=O)n(CCN3CCCCC3)c3c4cc5c(cc4ncc3c2cc1OC)OCO5 | 8.22 | 8.15 | 6.40 | 7.89 | 7.30 | 8.40 | 8.05 | 0.6 |
| COc1cc2c(=O)n(CCNC(C)(C)C)c3c4cc5c(cc4ncc3c2cc1OC)OCO5 | 8.70 | 8.70 | 6.66 | 7.80 | 7.43 | 8.52 | 8.22 | 0.1 |
